# Active and inactive are the calls of the source. No cut-off for these calls is given here.
# Tests used:
# [1] = tested on: DU-145; assay: Cytotoxicity against human DU145 cells after 2 days by MTT assay; format: functional, cell-based; settings: DU-145, 48 h
# How it was run: (§1)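 Cells grown in RPMI 1640 with 10% heat-inactivated FBS at 37 °C and 5% CO2. Seeded at 3 × 10³ cells/well, then given a range of sample concentrations in duplicate for two days. Read by MTT-type dye and solubilization/stop solution, left overnight at room temperature to dissolve formazan, with OD at 570 nm.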
# [2] = tested on: HT-29; assay: Cytotoxicity against human HT-29 cells after 2 days by MTT assay; format: functional, cell-based; settings: HT-29, 48 h; how it was run: as §1
# [3] = tested on: MCF7; assay: Cytotoxicity against human MCF7 cells after 2 days by MTT assay; format: functional, cell-based; settings: MCF7, 48 h; how it was run: as §1
# [4] = tested on: MCF7; assay: Cytotoxicity against human MCF7 cells at 10 uM after 2 days by MTT assay; format: functional; settings: MCF7, 48 h
# [5] = tested on: HT-29; assay: Cytotoxicity against human HT-29 cells at 10 uM after 2 days by MTT assay; format: functional; settings: HT-29, 48 h
# [6] = Cytotoxicity against human A375P cells after 2 days by MTT assay; format: functional, cell-based; settings: 48 h; how it was run: as §1
# [7] = tested on: HCT-116; assay: Cytotoxicity against human HCT116 cells at 10 uM after 2 days by MTT assay; format: functional; settings: HCT-116, 48 h
# [8] = target: T1, Heat shock protein HSP90 (Homo sapiens) (UniProt P07900+P08238); assay: Inhibition of HSP90 in human MCF7 cells assessed as induction of HSP70 expression at 5 uM after 24 hrs by Western blotting; format: cell-based
# How it was run: (§2)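 MCF-7 cells seeded at 10⁵ cells/well and grown to 60% confluency. Treated with compounds at 5 µM in 0.4% DMSO for 24 h, with DMSO alone as control. Her2 and Hsp70 levels detected by western blot.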
# [9] = target: T1, Heat shock protein HSP90 (Homo sapiens); assay: Inhibition of HSP90 in human MCF7 cells assessed as reduction of Her2 protein level at 5 uM after 24 hrs by Western blotting relative to control; format: cell-based; how it was run: as §2
# [10] = tested on: DU-145; assay: Cytotoxicity against human DU145 cells at 10 uM after 2 days by MTT assay; format: functional; settings: DU-145, 48 h
# [11] = tested on: HCT-116; assay: Cytotoxicity against human HCT116 cells after 2 days by MTT assay; format: functional, cell-based; settings: HCT-116, 48 h; how it was run: as §1
# [12] = Cytotoxicity against human A375P cells at 10 uM after 2 days by MTT assay; format: functional; settings: 48 h
Structure (SMILES),IC50 [1] [µM],IC50 [2] [µM],IC50 [3] [µM],inhibition at 10 µM [4] [%],inhibition at 10 µM [5] [%],IC50 [6] [µM],inhibition at 10 µM [7] [%],inhibition [8],inhibition [9] [%],inhibition at 10 µM [10] [%],IC50 [11] [µM],inhibition at 10 µM [12] [%]
CN(C)CCCNc1nc(NCc2ccco2)c2ccccc2n1,51,4.45,,,,,,,,,,
Cc1cccc(N2CCN(CCCNc3nc(NCc4ccco4)c4ccccc4n3)CC2)c1C,0.93,0.84,3.31,95.9,94,3.04,93.2,Active,< 50,91.5,0.77,
c1coc(CNc2nc(NCCN3CCOCC3)nc3ccccc23)c1,,,2.12,95.8,,,,,,,,
c1coc(CNc2nc(NCCCN3CCOCC3)nc3ccccc23)c1,79.9,23.9,,,,,,,,,,
c1coc(CNc2nc(NCCCCN3CCOCC3)nc3ccccc23)c1,6.24,1.34,,,68.7,5.23,79.8,,,52.3,2.1,59.2
Cc1cccc(N2CCN(CCCCNc3nc(NCc4ccco4)c4ccccc4n3)CC2)c1C,1.07,0.86,3.14,95.8,94.2,3.9,94.3,Active,> 50,93.6,0.84,
CCCCNc1nc(NCc2ccco2)c2cc(F)ccc2n1,5.91,3.04,,,88.1,8.48,87.8,,,75.4,4.31,
CCN(CC)CCNc1nc(NCc2ccco2)c2cc(F)ccc2n1,,,,,27.5,,26.4,,,26.6,,7.67
CCN(CC)CCNc1nc(NCc2ccco2)c2ccccc2n1,> 100,11.3,,,75.1,34.9,62.6,,,28.5,25.9,
CCCCCNc1nc(NCc2ccco2)c2ccccc2n1,11.5,6.73,,,,,,,,,,
Fc1ccc2nc(NCCN3CCN(c4cccc(Cl)c4Cl)CC3)nc(NCc3ccco3)c2c1,,,,95.5,,2.42,,,,,1.01,
Fc1ccc2nc(NCCCCN3CCOCC3)nc(NCc3ccco3)c2c1,6.46,1.36,,,76.8,4.44,82,,,57.6,2.14,62
Clc1cccc(N2CCN(CCCCNc3nc(NCc4ccco4)c4ccccc4n3)CC2)c1Cl,3.87,3.37,2.97,95.8,94.8,3.75,94.7,Active,> 50,94.3,3.2,
Cc1cccc(N2CCN(CCCCNc3nc(NCc4ccco4)c4cc(F)ccc4n3)CC2)c1C,3.32,1.83,3.13,97.7,96.1,3.28,97.4,Active,< 50,93.4,0.82,97.5
Fc1ccc2nc(NCCN3CCOCC3)nc(NCc3ccco3)c2c1,,,,,9.68,,12.8,,,27.8,,28.6
COc1ccc(Nc2nc(NCc3ccco3)c3ccccc3n2)cc1,35,12.2,,64.5,,,,,,,,
CCCCNc1nc(NCc2ccco2)c2cccc(F)c2n1,,,,87,,2.63,,,,,1.33,
Clc1cccc(N2CCN(CCCNc3nc(NCc4ccco4)c4ccccc4n3)CC2)c1Cl,3.71,3.37,2.98,95.8,94.1,3.36,94.5,Active,> 50,93.2,3.36,
COc1ccc(Nc2nc(NCc3ccco3)c3cc(F)ccc3n2)cc1,11.6,4.34,,,86.2,7.66,74,,,55.4,6.15,
Cc1cccc(N2CCN(CCCNc3nc(NCc4ccco4)c4cc(F)ccc4n3)CC2)c1C,2.66,1.05,,,96.7,2.83,97.3,,,95.9,1.14,97.6
Fc1ccc2nc(NCCCN3CCOCC3)nc(NCc3ccco3)c2c1,> 100,9.32,,,83.1,22.5,52.1,,,26.7,25.3,
CN(C)CCNc1nc(NCc2ccco2)c2ccccc2n1,,,,,21.7,,,,,20,,
c1coc(CNc2nc(NCCCN3CCCC3)nc3ccccc23)c1,35.3,6.01,,,87.5,19.4,67.5,,,40.1,16.1,
COc1cccc2c1C(=O)c1c(O)c3c(c(O)c1C2=O)C[C@@](O)(C(=O)CO)C[C@@H]3O[C@H]1C[C@H](N)[C@H](O)[C@H](C)O1 [DOXORUBICIN],,0.82,,,,,,,,,,
Fc1ccc2nc(NCCCCN3CCN(c4cccc(Cl)c4Cl)CC3)nc(NCc3ccco3)c2c1,0.67,0.39,,,96.3,2.65,97.1,,,95.5,0.52,97.3
CCCCCNc1nc(NCc2ccco2)c2cc(F)ccc2n1,7.24,4.03,,94.4,,7.34,94.2,,,83.6,4.1,
CCCCNc1nc(NCc2ccco2)c2ccccc2n1,4.99,2.94,,66.7,92.3,9.2,94.8,,,89.9,5.47,

# Source: ChEMBL document CHEMBL1681778, “Synthesis and biological evaluation of 2,4-diaminoquinazoline derivatives as novel heat shock protein 90 inhibitors” (Bioorg Med Chem Lett, 2011)
